In the test the target is T1, Protein-glutamine gamma-glutamyltransferase (Homo sapiens, UniProt P21980).
T1 sequence (P21980 whole entry): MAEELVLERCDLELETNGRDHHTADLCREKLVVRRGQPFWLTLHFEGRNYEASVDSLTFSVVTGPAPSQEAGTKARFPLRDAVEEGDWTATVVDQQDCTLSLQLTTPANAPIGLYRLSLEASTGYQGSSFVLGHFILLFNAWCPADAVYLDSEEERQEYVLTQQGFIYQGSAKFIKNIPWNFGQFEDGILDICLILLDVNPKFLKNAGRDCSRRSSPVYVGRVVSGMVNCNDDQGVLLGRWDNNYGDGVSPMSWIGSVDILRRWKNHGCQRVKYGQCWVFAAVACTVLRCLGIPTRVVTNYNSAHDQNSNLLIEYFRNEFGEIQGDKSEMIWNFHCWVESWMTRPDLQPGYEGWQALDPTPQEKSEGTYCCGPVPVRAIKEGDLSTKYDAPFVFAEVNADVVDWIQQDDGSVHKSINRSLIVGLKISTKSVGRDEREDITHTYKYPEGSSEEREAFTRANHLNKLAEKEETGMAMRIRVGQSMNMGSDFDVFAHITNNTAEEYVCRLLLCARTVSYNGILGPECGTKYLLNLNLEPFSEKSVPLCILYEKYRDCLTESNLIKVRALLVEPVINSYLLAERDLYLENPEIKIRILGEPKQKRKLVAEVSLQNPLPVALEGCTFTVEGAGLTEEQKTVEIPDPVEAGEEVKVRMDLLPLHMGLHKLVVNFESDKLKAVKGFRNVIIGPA
The test can be described thus: Inhibition of human recombinant TG2 expressed in Escherichia coli. An outline of the steps: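 Enzyme purified to >90%. Inhibitor at 0.001–0.3 mM. Reaction started by adding TG2; NADH loss read at 340 nm. KI and kinh came from fitting progress curves to irreversible-inhibition equations.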
For orientation: Ki means a dissociation constant, usually derived from enzyme kinetics or from competition with a known ligand. For the molecule `O=C(NC(Cc1c[nH]c2ccc(F)cc12)C(=O)NCC1CC(Br)=NO1)OCc1ccccc1` (centres undefined), the Ki is 19 µM.
In the case of `O=C(N[C@@H](Cc1c[nH]c2ccc(F)cc12)C(=O)NCC1CC(Br)=NO1)OCc1cnc2ccccc2c1` (some centres undefined), the inhibition constant Ki turned out to be 4 µM.
As for `O=C(N[C@@H](Cc1ccc(O)cc1)C(=O)NC[C@@H]1CC(Br)=NO1)OCc1cnc2ccccc2c1`, the Ki turned out to be 30 µM.
The figure for `COc1ccc2[nH]cc(CC(NC(=O)OCc3cnc4ccccc4c3)C(=O)NCC3CC(Br)=NO3)c2c1` (centres undefined) is 51 µM.
Under `O=C(NC(Cc1c[nH]c2ccc(F)cc12)C(=O)NCC1CC(Br)=NO1)OCc1cnc2ccccc2c1` (centres undefined) stands 18 µM; under `O=C(NC[C@@H]1CC(Br)=NO1)[C@@H]1CCCN1C(=O)OCc1cnc2ccccc2c1`, 11 µM; under `O=C(N[C@@H](Cc1c[nH]c2ccc(F)cc12)C(=O)NC[C@@H]1CC(Br)=NO1)OCc1cnc2ccccc2c1`, 1.3 µM.
Under `O=C(NC(Cc1c[nH]c2cc(F)ccc12)C(=O)NCC1CC(Br)=NO1)OCc1ccccc1` (centres undefined) stands 18 µM; under `O=C(NC(Cc1c[nH]c2cccc(F)c12)C(=O)NCC1CC(Br)=NO1)OCc1ccccc1` (centres undefined), 99 µM.
On to `O=C(N[C@@H](Cc1ccc(O)cc1)C(=O)NCC1CC(Br)=NO1)OCc1cnc2ccccc2c1` (some centres undefined), for which the Ki stood at 41 µM.
Consider `O=C(NC(Cc1c[nH]c2ccc(O)cc12)C(=O)NCC1CC(Br)=NO1)OCc1cnc2ccccc2c1` (centres undefined), for which the Ki is 34 µM.
Under `O=C(NCC1CC(Br)=NO1)C1Cc2ccccc2N1C(=O)OCc1ccccc1` (centres undefined) stands 138 µM; under `O=C(NC(Cc1c[nH]c2ncccc12)C(=O)NCC1CC(Br)=NO1)OCc1ccccc1` (centres undefined), 22 µM.
Regarding `O=C(N[C@@H](Cc1ccc(O)cc1)C(=O)NC[C@@H]1CC(Br)=NO1)OCc1ccccc1`, the Ki stood at 68 µM.

(Values after ChEMBL document CHEMBL1138203, “Structure-activity relationship analysis of the selective inhibition of transglutaminase 2 by dihydroisoxazoles” (J Med Chem, 2006).)
